Measured values as given in ChEMBL document CHEMBL5058577, “EUbOPEN Chemogenomics Library 2 (Multiplex)” (2022).

Tested on: Fibroblast
Test: Multiplex assay against human fibroblast
Type: toxicity, cell-based
Summary of the method: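 At seeding, live cells were stained with Hoechst33342, BioTracker Green Microtubule Cytoskeleton Dye, MitoTracker Red and Annexin V Alexa Fluor 680. After compound addition they were imaged on a CQ1 microscope at 37°C and 5% CO2, and CellPathfinder machine-learning gating sorted them into Hoechst high-intensity objects or normal cells, with normal cells further split into healthy, pyknosed or fragmented nuclei and pyknosed cells into mitotic or apoptotic. Tubulin, mitochondrial-mass and membrane-permeability phenotypes are given as per cents of cells with healthy nuclei.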

[1] = 12 h, 1 µM, compound concentration 1 uM, replicate 1
[2] = 12 h, 1 µM, compound concentration 1 uM, replicate 2
[3] = 12 h, 10 µM, compound concentration 10 uM, replicate 1
[4] = 12 h, 10 µM, compound concentration 10 uM, replicate 2
[5] = 24 h, 1 µM, compound concentration 1 uM, replicate 1
[6] = 24 h, 1 µM, compound concentration 1 uM, replicate 2
[7] = 24 h, 10 µM, compound concentration 10 uM, replicate 1
[8] = 24 h, 10 µM, compound concentration 10 uM, replicate 2
[9] = 48 h, 1 µM, compound concentration 1 uM, replicate 1
[10] = 48 h, 1 µM, compound concentration 1 uM, replicate 2
[11] = 48 h, 10 µM, compound concentration 10 uM, replicate 1
[12] = 48 h, 10 µM, compound concentration 10 uM, replicate 2

CN1CCC(C(=O)c2cccc(NC(=O)c3c(F)cc(F)cc3F)n2)CC1
Population Apoptotic (%) [1]: 28%
Population Fragmented Nuclei (%) [1]: 16%
Population Healthy Nuclei (%) [1]: 64%
Population Hoechst High Intensity Objects (%) [1]: 3%
Population Membrane Permeable-Phenotype (%) [1]: 1%
Population Mitochondria Different-Phenotype (%) [1]: 4%
Population Mitotic Cells (%) [1]: 71%
Population Normal (%) [1]: 96%
Population Pyknosed Nuclei (%) [1]: 18%
Population Tubulin-Different-Phenotype (%) [1]: 28%
Total Cell Count [1]: 153
Population Apoptotic (%) [2]: 40%
Population Fragmented Nuclei (%) [2]: 28%
Population Healthy Nuclei (%) [2]: 53%
Population Hoechst High Intensity Objects (%) [2]: 2%
Population Membrane Permeable-Phenotype (%) [2]: 5%
Population Mitochondria Different-Phenotype (%) [2]: 10%
Population Mitotic Cells (%) [2]: 60%
Population Normal (%) [2]: 97%
Population Tubulin-Different-Phenotype (%) [2]: 43%
Total Cell Count [2]: 142
Population Apoptotic (%) [3]: 32%
Population Fragmented Nuclei (%) [3]: 12%
Population Healthy Nuclei (%) [3]: 74%
Population Hoechst High Intensity Objects (%) [3]: 4%
Population Membrane Permeable-Phenotype (%) [3]: 1%
Population Mitochondria Different-Phenotype (%) [3]: 7%
Population Mitotic Cells (%) [3]: 67%
Population Normal (%) [3]: 95%
Population Pyknosed Nuclei (%) [3]: 13%
Population Tubulin-Different-Phenotype (%) [3]: 42%
Total Cell Count [3]: 266
Population Apoptotic (%) [4]: 36%
Population Fragmented Nuclei (%) [4]: 23%
Population Healthy Nuclei (%) [4]: 54%
Population Membrane Permeable-Phenotype (%) [4]: 6%
Population Mitochondria Different-Phenotype (%) [4]: 6%
Population Mitotic Cells (%) [4]: 63%
Population Pyknosed Nuclei (%) [4]: 22%
Population Tubulin-Different-Phenotype (%) [4]: 63%
Total Cell Count [4]: 142
Population Apoptotic (%) [5]: 45%
Population Fragmented Nuclei (%) [5]: 12%
Population Healthy Nuclei (%) [5]: 74%
Population Hoechst High Intensity Objects (%) [5]: 1%
Population Membrane Permeable-Phenotype (%) [5]: 0%
Population Mitochondria Different-Phenotype (%) [5]: 2%
Population Mitotic Cells (%) [5]: 55%
Population Normal (%) [5]: 98%
Population Pyknosed Nuclei (%) [5]: 12%
Population Tubulin-Different-Phenotype (%) [5]: 21%
Total Cell Count [5]: 156
Population Apoptotic (%) [6]: 40%
Population Fragmented Nuclei (%) [6]: 34%
Population Healthy Nuclei (%) [6]: 43%
Population Membrane Permeable-Phenotype (%) [6]: 6%
Population Mitochondria Different-Phenotype (%) [6]: 10%
Population Mitotic Cells (%) [6]: 59%
Population Pyknosed Nuclei (%) [6]: 21%
Population Tubulin-Different-Phenotype (%) [6]: 45%
Total Cell Count [6]: 148
Population Apoptotic (%) [7]: 54%
Population Fragmented Nuclei (%) [7]: 13%
Population Healthy Nuclei (%) [7]: 71%
Population Hoechst High Intensity Objects (%) [7]: 3%
Population Membrane Permeable-Phenotype (%) [7]: 0%
Population Mitochondria Different-Phenotype (%) [7]: 6%
Population Mitotic Cells (%) [7]: 45%
Population Normal (%) [7]: 96%
Population Pyknosed Nuclei (%) [7]: 14%
Population Tubulin-Different-Phenotype (%) [7]: 37%
Total Cell Count [7]: 258
Population Apoptotic (%) [8]: 37%
Population Fragmented Nuclei (%) [8]: 30%
Population Healthy Nuclei (%) [8]: 50%
Population Hoechst High Intensity Objects (%) [8]: 2%
Population Membrane Permeable-Phenotype (%) [8]: 5%
Population Mitochondria Different-Phenotype (%) [8]: 8%
Population Mitotic Cells (%) [8]: 62%
Population Normal (%) [8]: 97%
Population Pyknosed Nuclei (%) [8]: 19%
Population Tubulin-Different-Phenotype (%) [8]: 65%
Total Cell Count [8]: 153
Population Apoptotic (%) [9]: 71%
Population Fragmented Nuclei (%) [9]: 16%
Population Healthy Nuclei (%) [9]: 74%
Population Hoechst High Intensity Objects (%) [9]: 3%
Population Membrane Permeable-Phenotype (%) [9]: 0%
Population Mitochondria Different-Phenotype (%) [9]: 1%
Population Mitotic Cells (%) [9]: 28%
Population Normal (%) [9]: 96%
Population Pyknosed Nuclei (%) [9]: 8%
Population Tubulin-Different-Phenotype (%) [9]: 25%
Total Cell Count [9]: 164
Population Apoptotic (%) [10]: 56%
Population Fragmented Nuclei (%) [10]: 42%
Population Healthy Nuclei (%) [10]: 46%
Population Hoechst High Intensity Objects (%) [10]: 2%
Population Membrane Permeable-Phenotype (%) [10]: 5%
Population Mitochondria Different-Phenotype (%) [10]: 5%
Population Mitotic Cells (%) [10]: 43%
Population Normal (%) [10]: 97%
Population Pyknosed Nuclei (%) [10]: 10%
Population Tubulin-Different-Phenotype (%) [10]: 67%
Total Cell Count [10]: 156
Population Apoptotic (%) [11]: 71%
Population Fragmented Nuclei (%) [11]: 17%
Population Healthy Nuclei (%) [11]: 71%
Population Hoechst High Intensity Objects (%) [11]: 5%
Population Membrane Permeable-Phenotype (%) [11]: 0%
Population Mitochondria Different-Phenotype (%) [11]: 7%
Population Mitotic Cells (%) [11]: 28%
Population Normal (%) [11]: 94%
Population Pyknosed Nuclei (%) [11]: 10%
Population Tubulin-Different-Phenotype (%) [11]: 40%
Total Cell Count [11]: 272
Population Apoptotic (%) [12]: 54%
Population Fragmented Nuclei (%) [12]: 36%
Population Healthy Nuclei (%) [12]: 55%
Population Hoechst High Intensity Objects (%) [12]: 3%
Population Membrane Permeable-Phenotype (%) [12]: 3%
Population Mitochondria Different-Phenotype (%) [12]: 3%
Population Mitotic Cells (%) [12]: 45%
Population Normal (%) [12]: 96%
Population Pyknosed Nuclei (%) [12]: 7%
Population Tubulin-Different-Phenotype (%) [12]: 69%
Total Cell Count [12]: 152
